For seven compounds, Activity results are on record in ChEMBL document CHEMBL1151731, “Targeting pro-invasive oncogenes with short chain fatty acid-hexosamine analogues inhibits the mobility of metastatic MDA-MB-231 breast cancer cells” (J Med Chem, 2008).

In assay [1] the test system is HEK AD293 (Homo sapiens). The experiment in a line: Inhibition of NF-kappaB transcriptional activity in human HEK AD293 cells by luciferase reporter gene assay. On the technique in general: Reporter assays use an easily measured gene product as a stand-in for the process of interest.
The subject of assay [2] is MDA-MB-231. The experiment in a line: Increase in sialic acid production in human MDA-MB-231 cells by periodate-resorcinal assay. It is filed as functional, cell-based. Put shortly: (§1)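 Periodate-resorcinol assay for total sialic acid, adapted to small volumes. Treated cells were trypsinized, washed and resuspended in PBS, Coulter-counted, and lysed by three freeze-thaw cycles. Readings taken within five minutes. Molecules per cell calculated from the harvested cell number and a sialic acid standard curve run alongside. SEM, n ≥ 3.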

Assay [3] has as its system MDA-MB-231. As to the kind of experiment: Increase in MUC1 mRNA transcription in human MDA-MB-231 cells by qRT-PCR. It is filed as functional, cell-based. An outline of the steps: (§2)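 MDA-MB-231 RNA extracted with Trizol, DNase-treated and column-purified. qRT-PCR with Ct values in quadruplicate; relative expression by 2^-ΔΔCt from average Ct. Amplicons verified by agarose gel electrophoresis.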
Background: In qPCR the cycle at which signal appears reflects the starting amount.

Assay [4] concerns MDA-MB-231. As to the kind of experiment: Enhancement of NFkappaB1 level in human MDA-MB-231 cells by qRT-PCR. It counts as functional, cell-based. An outline of the steps:
as §2

For assay [5], the system named is MDA-MB-231. The experiment in a line: Growth inhibition of human MDA-MB-231 cells after 3 to 5 days. It is filed as functional, cell-based. Put shortly: (§3)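 Proliferation followed over time up to 15 days in MDA-MB-231 cells (RPMI-1640, 10% FBS, 37 °C, 5% CO₂). Compound added at plating from EtOH stock, final EtOH 0.4% v/v. Data averaged from triplicate experiments.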

The test system of assay [6] is MDA-MB-231. The experiment in a line: Downregulation of CXCR4 in human MDA-MB-231 cells by qRT-PCR. It counts as functional, cell-based.
Assay [7] deals with MDA-MB-231. As to the kind of experiment: Growth inhibition of human MDA-MB-231 cells after 15 days. It counts as functional, cell-based. An outline of the steps: as §3
For assay [8], the target named is T1, Histone deacetylase (Homo sapiens) (UniProt Q13547+O15379+Q9UBN7+Q92769+Q9UQL6+Q8WUI4+Q9BY41+Q96DB2+P56524+Q9UKV0+Q969S8). The experiment in a line: Inhibition of HDAC in human MDA-MB-231 cells assessed as increase in p21 mRNA level by qRT-PCR. It counts as cell-based.
Assay [9] concerns the target T1, Histone deacetylase (Homo sapiens). As to the kind of experiment: Inhibition of HDAC in human MDA-MB-231 cells assessed as increase in histone H3 acetylation after 2 days by densitometry.
Assay [10] concerns MDA-MB-231. As to the kind of experiment: Suppression of pro-MMP9 mRNA level in human MDA-MB-231 cells after 3 days by qRT-PCR. It is filed as functional, cell-based. Put shortly: (§4)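 Cells exposed 3 days to compound. RNA extracted with Trizol, DNase-treated and column-purified. qRT-PCR with Ct measured in quadruplicate; relative expression by the 2^-ΔΔCt method. Products checked on agarose gel. SEM of independent experiments done in triplicate.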

Assay [11] relates to MDA-MB-231. As to the kind of experiment: Inhibition of proteosomal activity of human MDA-MB-231 cells measured after 6 hrs in presence of epoxomicin. It is filed as functional, cell-based. Put shortly: (§5)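 Viable MDA-MB-231 cells (100000 in 100 µL RPMI) incubated with a succinyl luminogenic proteasome substrate; activity expressed as luminescence normalized to untreated controls. Analogue exposure 3 days; epoxomicin control exposure 6 h. SEM of independent experiments in triplicate.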

The subject of assay [12] is MDA-MB-231. The experiment in a line: Effect on proteosomal activity of human MDA-MB-231 cells measured after 3 days in absence of epoxomicin. It is filed as functional, cell-based. Put shortly:
as §5

In assay [13] the test system is MDA-MB-231. The experiment in a line: Reduction of endogenous NFKB1 (p105) mRNA level in human MDA-MB-231 cells. It counts as functional, cell-based.
The target in assay [14] is T1, Histone deacetylase (Homo sapiens). As to the kind of experiment: Inhibition of HDAC in human MDA-MB-231 cells assessed as decrease in MUC1 mRNA expression qRT-PCR. It counts as cell-based.
The subject of assay [15] is MDA-MB-231. As to the kind of experiment: Suppression of CXCR4 mRNA in human MDA-MB-231 cells after 3 days by qRT-PCR. It is filed as functional, cell-based. Put shortly:
as §4

For assay [16], the system named is MDA-MB-231. As to the kind of experiment: Inhibition of human MDA-MB-231 cells migration at 50 uM by Boyden chamber assay. It is filed as functional, cell-based.
In assay [17] the test system is MDA-MB-231. As to the kind of experiment: Antiproliferative activity against human MDA-MB-231 cells by Coulter counting analysis. It is filed as functional, cell-based. An outline of the steps:
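MDA-MB-231 cells grown in RPMI-1640 with 10% FBS and plated at 27000 cells/cm² with compound added at plating from EtOH stock (final EtOH 0.4% v/v). Incubated 3 days at 37 °C, 5% CO₂. Viable cells trypsinized and counted on a Coulter counter. SEM, n ≥ 3.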

In assay [18] the test system is MDA-MB-231. The experiment in a line: Inhibition of human MDA-MB-231 cells invasion at 50 uM by Boyden chamber assay. It is filed as functional, cell-based.
The test system of assay [19] is MDA-MB-231. The experiment in a line: Induction of salic acid production in human MDA-MB-231 cells by periodate-resorcinal assay. It counts as functional, cell-based. An outline of the steps: as §1
Assay [20] deals with MDA-MB-231. The experiment in a line: Inhibition of human MDA-MB-231 cells invasion at 150 uM after 2 days by Boyden chamber assay. It is filed as functional, cell-based. Put shortly:
(§6)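 Cells pretreated 2 or 3 days with compound (final EtOH 0.4% v/v), then trypsinized and resuspended in serum-free RPMI-1640. 50000 viable cells per chamber (equal loading confirmed by WST-8) in modified Boyden chambers. Migration measured through 8.0 µm pores toward a serum gradient; invasion through a Matrigel layer. After 24 h at 37 °C, cells were stained with Diff-Quik and counted. Viability rechecked by WST-8 at 24 h. SEM of technical replicates (n = 6 or 3); double-sided t test.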

For assay [21], the system named is MDA-MB-231. The experiment in a line: Inhibition of human MDA-MB-231 cells migration at 50 uM after 3 days by Boyden chamber assay. It is filed as functional, cell-based. Put shortly: as §6
The test system of assay [22] is MDA-MB-231. The experiment in a line: Decrease in MUC1 mRNA transcription in human MDA-MB-231 cells by qRT-PCR. It counts as functional, cell-based. Put shortly: as §2
Assay [23] relates to MDA-MB-231. As to the kind of experiment: Inhibition of human MDA-MB-231 cells invasion at 50 uM after 3 days by Boyden chamber assay. It counts as functional, cell-based. Put shortly:
as §6

In assay [24] the test system is MDA-MB-231. As to the kind of experiment: Decrease in MMP9 gelatinase activity in human MDA-MB-231 cells after 3 days by Zymogram assay. It counts as functional, cell-based.
Assay [25] concerns MDA-MB-231. As to the kind of experiment: Inhibition of NF-kappaB transcriptional activity in human MDA-MB-231 cells at 125 uM by luciferase reporter gene assay. It counts as cell-based. Details: scale not given: the % may be the effect or the level left. Put shortly:
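MDA-MB-231 cells electroporated with an NF-κB luciferase reporter plus an equal mass of SV-promoter β-galactosidase plasmid. Replated after 24 h recovery and treated with compound. NF-κB transactivation taken as the luciferase to β-galactosidase activity ratio. SEM of independent experiments in triplicate.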

In assay [26] the test system is MDA-MB-231. As to the kind of experiment: Inhibition of human MDA-MB-231 cells invasion at 50 uM after 2 days by Boyden chamber assay. It counts as functional, cell-based. An outline of the steps: as §6
Assay [27] deals with HEK293. As to the kind of experiment: Inhibition of NF-kappaB transcriptional activity in human HEK AD293 cells at 125 uM by luciferase reporter gene assay. It counts as cell-based. Further details: scale not given: the % may be the effect or the level left. Put shortly:
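HEK AD293 cells (DMEM, 10% FBS) lipofected with an NF-κB consensus luciferase reporter plus an equal mass of SV-promoter β-galactosidase plasmid. Replated after 24 h recovery and treated with compound. Luciferase read by chemiluminescence and β-galactosidase colorimetrically; activity expressed as their ratio. SEM of independent experiments in triplicate.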

Assay [28] has as its system MDA-MB-231. As to the kind of experiment: Growth inhibition of human MDA-MB-231 cells assessed as rounded-up morphology after 3 days by phase contrast micrograph.
Assay [29] relates to MDA-MB-231. The experiment in a line: Cytotoxicity against human MDA-MB-231 cells at >= 150 uM. It is filed as functional, cell-based.
The subject of assay [30] is MDA-MB-231. The experiment in a line: Suppression of MUC1 transcription in human MDA-MB-231 cells by qRT-PCR. It is filed as functional, cell-based. Put shortly:
as §2

In assay [31] the test system is MDA-MB-231. As to the kind of experiment: Increase in human MDA-MB-231 cells invasion at 30 mM. It counts as functional, cell-based.
Assay [32] concerns MDA-MB-231. The experiment in a line: Increase in intracellular sialic acid production in human MDA-MB-231 cells at 50 mM. It counts as functional, cell-based.
Assay [33] relates to MDA-MB-231. The experiment in a line: Increase in human MDA-MB-231 cells invasion at 10 mM. It counts as functional, cell-based.

Calls of active or inactive are those of the source. The rule behind the calls is not given here.

As to `CCCC(=O)OC1O[C@H](CO)[C@@H](OC(=O)CCC)[C@H](OC(=O)CCC)[C@@H]1NC(C)=O` (stereo partly specified), the result in [1] was inactive. In addition, the result in [2] was Active.

`CCCC(=O)OC[C@@H](OC(=O)CCC)[C@@H](OC(=O)CCC)[C@@H]1OC(OC(=O)CCC)(C(=O)OC)C[C@H](OC(=O)CCC)[C@@H]1NC(C)=O` (stereo partly specified): the outcome in assay [3], in [4], in assay [5] and in assay [6] was Active. Moreover, the result in assay [7] was inactive.

As for `CCCC(=O)O`, the outcome in assay [8] and in assay [9] was Active.

Turning to `CCCC(=O)OC[C@H]1OC(OC(=O)CCC)[C@@H](OC(=O)CCC)[C@@H](OC(=O)CCC)[C@@H]1OC(=O)CCC` (stereo partly specified), the outcome in assay [10], in assay [11], in assay [8], in assay [15], in assay [9] and in assay [17] was Active. Further, the outcome in assay [12], in assay [13], in assay [14], in [16], in [18] and in assay [19] was inactive.

With `CCCC(=O)OC[C@H]1OC(OC(=O)CCC)[C@@H](NC(C)=O)[C@@H](OC(=O)CCC)[C@@H]1OC(=O)CCC` (stereo partly specified), the outcome in assay [10] and in assay [12] was inactive. The result in assay [20], in assay [11], in [21], in assay [13], in [22] and in [8] was Active. In addition, the result in assay [23], in assay [14], in assay [15], in assay [9], in assay [26] and in [17] was Active. In assay [28], the outcome was Active. Moreover, the Activity result in assay [24] is “Dose-dependent effect”; in assay [25], 75%; in [27] it was 75%; in [19], “Dose-dependent effect”.

In the case of `CCCC(=O)OC[C@H]1OC(O)[C@@H](NC(C)=O)[C@@H](OC(=O)CCC)[C@@H]1OC(=O)CCC` (stereo partly specified), the outcome in assay [29], in assay [30] and in assay [2] was Active.

Consider `CC(=O)N[C@H](C=O)[C@@H](O)[C@H](O)[C@H](O)CO`, for which the result in assay [31] was inactive. Also, the outcome in assay [32] and in [33] was Active.
